ChEMBL document CHEMBL1128506, “Synthesis and dopaminergic activity of pyridine analogs of 5-hydroxy-2-(di-n-propylamino)tetralin” (J Med Chem, 1995)

Key:
D(2) dopamine receptor [1] = biological target: T1, D(2) dopamine receptor (Homo sapiens, UniProt P14416); experiment: In vitro binding affinity is the ability to displace [3H]N-0437 from human Dopamine receptor D2 expressed in CHO-K1 cells; type: cell-based
D(2) dopamine receptor [2] = biological target: T1, D(2) dopamine receptor; experiment: In vitro binding affinity is the ability to displace [3H]spiperone from human Dopamine receptor D2 expressed in CHO-K1 cells; type: cell-based
D(3) dopamine receptor [3] = biological target: T2, D(3) dopamine receptor (Homo sapiens, UniProt P35462); experiment: In vitro binding affinity is the ability to displace [3H]spiperone from human Dopamine receptor D3 expressed in CHO-K1 cells.; type: cell-based
T2 sequence (P35462 whole entry): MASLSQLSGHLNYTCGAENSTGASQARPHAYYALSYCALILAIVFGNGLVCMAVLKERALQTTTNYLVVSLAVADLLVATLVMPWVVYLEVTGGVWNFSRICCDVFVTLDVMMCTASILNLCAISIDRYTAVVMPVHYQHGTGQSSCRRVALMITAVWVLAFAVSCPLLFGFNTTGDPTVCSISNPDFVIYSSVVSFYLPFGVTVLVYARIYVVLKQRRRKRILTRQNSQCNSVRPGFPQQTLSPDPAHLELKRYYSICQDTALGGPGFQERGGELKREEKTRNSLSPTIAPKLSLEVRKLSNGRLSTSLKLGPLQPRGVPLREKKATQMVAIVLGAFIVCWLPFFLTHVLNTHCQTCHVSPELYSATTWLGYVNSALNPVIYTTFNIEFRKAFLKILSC

Mus musculus [4] = experiment: Inhibition of locomotor activity(LMA) in mouse after ip administration of the compound.; type: functional
In short: (§1)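 Mice given compound ip, then tested immediately for 1 h in darkened cylindrical photobeam chambers. Activity expressed as percent inhibition relative to vehicle-treated animals.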

Rattus norvegicus [5] = experiment: Percent reversal of the increase on DOPA levels in the striatum of GBL-treated rats administered ip with 10 mg/kg of compound.; type: functional; conditions: route intraperitoneal
In short: (§2)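 Male Long-Evans rats received compound 1 h before sacrifice. GBL (750 mg/kg ip) and the decarboxylase inhibitor NSD 1015 (100 mg/kg ip) were given 30 min before sacrifice. Striatal DOPA was measured by HPLC with electrochemical detection. Result reported as percent reversal of the GBL-induced DOPA increase, n = 4.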

D(3) dopamine receptor [6] = biological target: T2, D(3) dopamine receptor; experiment: In vitro binding affinity is the ability to displace [3H]spiperone from human Dopamine receptor D3 expressed in CHO-K1 cells; type: cell-based
In short: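 CHO-K1 cells stably expressing human D3 receptor, grown in F-12 medium with 10% fetal bovine serum under humidified 5% CO2/95% air.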

Rattus norvegicus [7] = experiment: Inhibition of locomotor activity(LMA) in rat after sc administration of the compound.
Rattus norvegicus [8] = experiment: as above; remark: listed apart in the source
Mus musculus [9] = experiment: Inhibition of locomotor activity(LMA) in mouse after ip administration of the compound; type: functional; in short: as §1
Rattus norvegicus [10] = experiment: Percent reversal of the increase on DOPA levels in the striatum of GBL-treated rats administered ip with 10 mg/kg of compound; type: functional; conditions: route intraperitoneal; in short: as §2

T1 sequence (P14416 whole entry): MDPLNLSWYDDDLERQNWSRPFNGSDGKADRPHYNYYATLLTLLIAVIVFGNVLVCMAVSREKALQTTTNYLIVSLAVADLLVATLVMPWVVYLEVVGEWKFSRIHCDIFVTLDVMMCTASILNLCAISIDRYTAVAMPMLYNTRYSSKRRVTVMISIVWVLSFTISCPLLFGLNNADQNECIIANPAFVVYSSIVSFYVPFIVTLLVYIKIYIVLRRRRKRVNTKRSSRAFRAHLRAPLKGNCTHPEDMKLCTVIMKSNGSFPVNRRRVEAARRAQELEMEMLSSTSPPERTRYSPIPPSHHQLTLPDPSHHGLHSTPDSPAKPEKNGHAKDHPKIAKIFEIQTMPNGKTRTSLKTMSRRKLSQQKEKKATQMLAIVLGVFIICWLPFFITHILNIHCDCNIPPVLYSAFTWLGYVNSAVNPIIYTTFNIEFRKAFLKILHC

In the case of `CCCN(CCC)C1CCc2cc(OC)ccc2C1` (centres undefined), the Ki (D(2) dopamine receptor [1]) is reported as 3940 nM, the Ki (D(2) dopamine receptor [2]) is reported as > 10000 nM and the Ki (D(3) dopamine receptor [3]) is reported as 366 nM.

For `CCCN(CCC)C1CCc2nc(OC)ccc2C1` (centres undefined), the Ki (D(2) dopamine receptor [1]) was 1200 nM, the Ki (D(2) dopamine receptor [2]) was > 3330 nM and the Ki (D(3) dopamine receptor [3]) was 158 nM. For the same compound, the ED50 (Mus musculus [4]) was > 30 mg/kg and the Decrease (Rattus norvegicus [5]) was 62%.

For `CCCN(CCC)C1CCc2n[nH]cc2C1` (centres undefined), the Ki (D(2) dopamine receptor [1]) was 523 nM, the Ki (D(2) dopamine receptor [2]) was > 3330 nM and the Ki (D(3) dopamine receptor [6]) was 36 nM. For the same compound, the ED50 (Mus musculus [4]) was 0.64 mg/kg, the Decrease (Rattus norvegicus [5]) was 91% and the Inhibition (Rattus norvegicus [7]) was 45%.

Compound `CCCN(CCC)C1CCc2ncccc2C1` (centres undefined) has a Ki (D(2) dopamine receptor [1]) of 466 nM, a Ki (D(2) dopamine receptor [2]) of 272 nM and a Ki (D(3) dopamine receptor [3]) of 4.97 nM. It also gave an ED50 (Mus musculus [4]) of 0.08 mg/kg, a Decrease (Rattus norvegicus [5]) of 86% and an ED50 (Rattus norvegicus [8]) of 0.01 mg/kg.

`CCCN(CCC)C1CCc2nc(N)sc2C1` (centres undefined) showed a Ki (D(2) dopamine receptor [1]) of 57 nM, a Ki (D(2) dopamine receptor [2]) of 462 nM and a Ki (D(3) dopamine receptor [6]) of 1.9 nM. The ED50 (Mus musculus [9]) was > 30 mg/kg and the Decrease (Rattus norvegicus [10]) was 88%.

Work on `CCCN(CCC)C1CCc2c(O)cccc2C1` (centres undefined) [5-OH-DPAT] yielded an ED50 (Mus musculus [4]) of 0.01 mg/kg, a Decrease (Rattus norvegicus [5]) of 70% and an ED50 (Rattus norvegicus [8]) of 0.004 mg/kg.

Work on `CCCN(CCC)C1CCc2nc(N)ccc2C1` (centres undefined) yielded a Ki (D(2) dopamine receptor [1]) of 5 nM, a Ki (D(2) dopamine receptor [2]) of 17.1 nM and a Ki (D(3) dopamine receptor [3]) of 0.87 nM. The ED50 (Mus musculus [4]) was 0.25 mg/kg, the Decrease (Rattus norvegicus [5]) was 86% and the ED50 (Rattus norvegicus [8]) was 0.05 mg/kg.
